The values that follow come from the RNAGym collection of RNA variant scans (doi:10.1126/science.aae0568).

Variants at the floor of the assay were thinned out.

Sequences and labels used below:
B1: tRNA (parent)
chain: GUUCCGUUGGCGUAAUGGUAACGCGUCUCCCUCCUAAGGAGAAGACUGCGGGUUCGAGUCCCGUACGGAACG

In the series the parent is B1. Kind of series: yeast fitness relative to wild type (ratio to wild type); higher = fitter; tRNA-Arg(CCU), competitive growth, 37 C, YPD. In outline:
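Changes in genotype frequencies gave Darwinian fitness relative to wild type. Frequencies were read by 100-nucleotide paired-end sequencing of gene amplicons before and after pooled Saccharomyces cerevisiae strains, carrying tRNA-Arg(CCU) gene variants at the native locus, were competed in YPD at 37°C for 24 hours in six replicates. A genotype was kept only with ≥ 100 starting reads, and estimates < 0.5 were set to 0.5.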
With U47G A57U C60A, the yeast fitness was determined as 0.555.

Consider G10C A57C, for which the yeast fitness is at most 0.5. With C46G G52A C66U, the yeast fitness was 0.631. With U8C G25C C33A, the yeast fitness was at most 0.5. Consider G6A C27U A42U, for which the yeast fitness was at most 0.5.

As to U7A A36U U64C, the yeast fitness is at most 0.5.

Regarding G25A A70U, the yeast fitness was 1.01. Consider A20U C61G, for which the yeast fitness stood at 0.712. On to G9C C49U A65U, for which the yeast fitness was 0.52. As to G6C G12A U54C, the yeast fitness was 0.594. As for C5U C11A A21C C27G, the yeast fitness was 0.564.

C5G C22A U26C C33G U64A G67C: the yeast fitness worked out at 0.544.

As to G10A C11U A43U C60U, the yeast fitness is at most 0.5.

Consider C4A C29U C30G C49U, for which the yeast fitness was at most 0.5. Take G6C U47A: the yeast fitness stood at 0.818.

As for G10C C24U, the yeast fitness is 0.716. For the variant C5U A37C C60U G67A, the yeast fitness stood at 0.558.

Consider C5A C29G G56C U59A, for which the yeast fitness is 0.717. As for A15U G38C G39A A43C C61U, the yeast fitness was at most 0.5. C4U A21U A42G G50C C66U A70U: the yeast fitness is at most 0.5. Consider C24G C33G A36C A37C A42C A65U, for which the yeast fitness is at most 0.5. In the case of G56A U59C A65C A70G, the yeast fitness came out at 0.568.

On to G51C G56A G58C, for which the yeast fitness was at most 0.5.

As to U28C C33G C66A, the yeast fitness is 0.616. Turning to C24A A42G U47C U59C, the yeast fitness is at most 0.5.

Take C4U C11A A37C: the yeast fitness is 0.569. For C29U A37G G48C G67C, the yeast fitness is at most 0.5. Turning to G44A C49G, the yeast fitness was found to be 0.714.

With C11U U26C U47C, the yeast fitness came to 0.799. Under G12A A15U G17A stands at most 0.5.

Regarding G10C C31U, the yeast fitness amounted to 0.78. Turning to C22A U47A, the yeast fitness came to 0.629.

Take U7G U26C A42U C46U: the yeast fitness worked out at 0.581.

Regarding C4A C66U, the yeast fitness worked out at 0.862.

For the variant A37U A42C, the yeast fitness worked out at 0.698.

As for A14C U19A U59C A69G, the yeast fitness was determined as 0.652. As for G25A C33U, the yeast fitness was 0.655. U2C C4U: the yeast fitness was 0.969. Under A15G C24U C29U C30G U35G A70G stands at most 0.5; under U7A C27U A69C, 0.649. With C4A G23A U53C A57C the figure was at most 0.5; with G58C G63C, 0.702.

As to C22A A42U G44A C62U, the yeast fitness was at most 0.5.

For C4G A36U C46U, the yeast fitness amounted to 0.59. A14G C30U C46A: the yeast fitness amounted to 0.763. With A15C C27U C31A C55U G68A, the yeast fitness was at most 0.5.

With G48C G52C, the yeast fitness was found to be 0.552. For C27G U64A, the yeast fitness came to 0.665.

In the case of U16C C31G, the yeast fitness was 0.838.

As for U3C G10C C33U A40C, the yeast fitness was at most 0.5. Under U3C G12A C33G A42C A65G stands at most 0.5; under U8C A15U U16A U26A G58A, at most 0.5. In the case of G10C A21G C29A A43U C55A, the yeast fitness came out at 0.651. In the case of G12C C27U G58C A69C, the yeast fitness is 0.657. As to C5G A21C A43U A70G, the yeast fitness was at most 0.5. On to C30G C62G, for which the yeast fitness is 0.551. With U7C A37C A40C A45U A57C the figure was 0.573; with C22U A36U G56A C66U, at most 0.5; with C31A C49G, 0.64. With C24U U47A the figure was 0.683; with U8C A20U A21U U26G C31A U53A A69C, at most 0.5. Under G23A C46A stands 0.882; under A65U A70U, 1.11; under U16C C33G G39C A69C, at most 0.5. G12A A42C: the yeast fitness amounted to 0.89. In the case of U8G U35A A70U, the yeast fitness was at most 0.5. C4G C29A G50A: the yeast fitness was at most 0.5. On to A20U C46G G51C C61U, for which the yeast fitness is at most 0.5. With C30U C31A, the yeast fitness worked out at 0.754.

Take C46G G48C U64G: the yeast fitness is at most 0.5.

For the variant G6C U8G G10C A37G C62U U64A, the yeast fitness is 0.504. Under C11U A43G A57U stands 0.568. On to C4G A14G A37U G38A, for which the yeast fitness was at most 0.5. For C29G U35C G56A C62G, the yeast fitness was at most 0.5. With C31A A65U the figure was 0.725; with G9A C29U C46U C66U, 0.637; with G17A C46U, 0.878. On to C4G C5A C24U C61U C66U A70C, for which the yeast fitness worked out at 0.514. C5A U7A G25C C46U: the yeast fitness is at most 0.5. As for C5U A15G U19A A21U C34U, the yeast fitness was at most 0.5.

Take U19A C27U A45U C62A: the yeast fitness is at most 0.5.

In the case of U13A C55A, the yeast fitness was found to be 0.648.

For the variant A20G A36C C49G C61G C62G, the yeast fitness was at most 0.5.

As to G17C U47C, the yeast fitness was found to be 0.711. On to A14G C34G G63C G67C, for which the yeast fitness was at most 0.5.

For C11U C34A A36C G68C, the yeast fitness is at most 0.5. As for C29U A42U A43U A57C A70G, the yeast fitness came out at 0.577. With U2C G25C A36U G38A the figure was at most 0.5. With C31G G38U the figure was 0.804; with U3A C4A U8C C29G A37C C62U A70U, at most 0.5; with C11G C22G C33G, 0.59. With C11U U13C U28C A42U C55A G56A, the yeast fitness is at most 0.5. As for C5U G6A A15U A21G U54G, the yeast fitness was at most 0.5. As for U35C A43U U47A, the yeast fitness was at most 0.5.

As to A15U A65G, the yeast fitness was 0.649. As to U13C A36C U47C G67U, the yeast fitness is at most 0.5. Turning to U3A U7G A14U G25A G41C C46U, the yeast fitness is at most 0.5. On to G38A G41C, for which the yeast fitness turned out to be 0.659. With A15U G23A C34A C49G A57G the figure was 0.57; with G23A A36G A57C C60A, at most 0.5; with U3C A65G, 0.887. As to C49U G50A, the yeast fitness came out at 0.93. With A15C C30U G67A, the yeast fitness is at most 0.5.

For the variant A20C C34U, the yeast fitness worked out at 0.65.

On to C5G C11U, for which the yeast fitness came to 0.886. Consider A14U U64C, for which the yeast fitness amounted to 0.71. For the variant C24U A36G U47A, the yeast fitness was found to be 0.529. Consider U13C C22G, for which the yeast fitness worked out at 0.709. With G12A A15G C22U C31A U35G C61U A65C A69G, the yeast fitness was at most 0.5.

Turning to U28G C30G A40C A42U G67A, the yeast fitness is at most 0.5.

For the variant C29G A36U A65U, the yeast fitness is at most 0.5. On to U8C U26A, for which the yeast fitness worked out at 0.884.

U19C C49A G68C: the yeast fitness is at most 0.5. On to C11G U13A U16G U26A A65G, for which the yeast fitness is at most 0.5. Regarding A14G U54A A69U, the yeast fitness was at most 0.5. In the case of C34U G50C, the yeast fitness came out at 0.528. Regarding G12A C31A G38C A65G, the yeast fitness was at most 0.5.

Regarding U7A U53A, the yeast fitness is at most 0.5. For U26C C27G A69C, the yeast fitness was at most 0.5.

For the variant C4U C11G C29U U59G, the yeast fitness is at most 0.5.

With U2C U13A G39C C60G, the yeast fitness is at most 0.5. C27G G41A G68C: the yeast fitness amounted to 0.71. Under G23C G56C stands at most 0.5. On to C11U A37C G56A, for which the yeast fitness was at most 0.5. For C5G C27U G44C G48C, the yeast fitness was at most 0.5. Consider U28G A36G, for which the yeast fitness is 0.712. Consider G10A G12A G17U U28C U54C, for which the yeast fitness is at most 0.5. On to C5U C11A C31U C34U, for which the yeast fitness is at most 0.5. As to G12A A14U C66A A70G, the yeast fitness was at most 0.5. Consider C11A U13A A20G C61U A69C, for which the yeast fitness was at most 0.5. With G10C A42C A43G the figure was at most 0.5. Regarding C24U C30A G50A, the yeast fitness is 0.587. With G12C C24U C46U C49G C62A the figure was at most 0.5; with G56A G63A G67C, 0.543; with U16G U19G C29G G50C C66U, at most 0.5.

On to G6A C24A, for which the yeast fitness came out at 0.654.

Take A42C A70U: the yeast fitness worked out at 1.02. C4A G18A G58A A70U: the yeast fitness is at most 0.5. With A15U A20G C27A C29A U47G C60G, the yeast fitness is at most 0.5. As to G12A U19A G41A A42G G58U G63C, the yeast fitness is at most 0.5. In the case of A14G G38A A40C G50A U54A, the yeast fitness was 0.523.

Regarding U8C A14U C22G C30U A57C C61A G67A, the yeast fitness was at most 0.5. For A15G U32A G38A C49U, the yeast fitness was at most 0.5.

As to A20C G23A C29U A36C A43C, the yeast fitness was at most 0.5.

With A15G U19A A69U, the yeast fitness is 0.729. For C22A C29G G44A U64G, the yeast fitness was at most 0.5. Take G17A A42U U59C: the yeast fitness is at most 0.5. For C29U G38C C55U G67C, the yeast fitness is at most 0.5. On to A20U C34A G58C C62A A69C, for which the yeast fitness is at most 0.5. Under C30G C31G A43G G56C stands at most 0.5; under A14C A65G A69U, 0.634; under G25C A65G, 1.

On to A20U A43U C55A U64A, for which the yeast fitness is at most 0.5. As to G18C U35G G41C G56A A65G C66U, the yeast fitness was at most 0.5. With G23A C30U C55A G63A the figure was at most 0.5. Under C30A G63A U64C stands 0.893; under U26A C61G A70U, 0.764; under C22G C29G C33U, at most 0.5.

With U32G A40U U59A, the yeast fitness is at most 0.5. For U7A G9C A40C, the yeast fitness turned out to be 0.623. On to C5U A42G G56C, for which the yeast fitness is at most 0.5. Regarding U13A C31G, the yeast fitness amounted to 1.05. For C30U U59G, the yeast fitness was determined as 0.898. On to U3C U19G A21C U32A A37U, for which the yeast fitness was at most 0.5. Consider C4U U7A G68A, for which the yeast fitness was at most 0.5. Turning to G10A C11A U16G A69G, the yeast fitness was determined as 0.538. With G9C A15U C24U U53G C62G the figure was at most 0.5.
